IC50 and Activity data for 20 compounds are collected here from ChEMBL document CHEMBL2331246, “Synthesis and biological evaluation of substituted 2-benzoylpyridine thiosemicarbazones: novel structure-activity relationships underpinning their anti-proliferative and chelation efficacy” (Bioorg Med Chem Lett, 2013).

The structures appear in SMILES notation.

Assay [1] deals with SK-N-MC. Put plainly: Antiproliferative activity against human SK-N-MC cells measured after 72 hrs at 37 degC by MTT assay. The format is functional, cell-based. Put shortly:
(§1)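 Cells seeded and left to attach 24 h, then exposed to control medium or chelator for 72 h at 37 °C; proliferation read by MTT assay.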
For orientation: Tetrazolium assays rely on reduction of a dye to a coloured formazan, in cell work by metabolically active cells.

The subject of another assay is MRC5. Put plainly: Antiproliferative activity against human MRC5 cells measured after 72 hrs at 37 degC by MTT assay. The format is functional, cell-based. The settings on record: MRC5, 72 h. In outline:
as §1

The subject of assay [2] is SK-N-MC. Put plainly: Induction of cellular iron mobility in human SK-N-MC cells assessed as iron release at 25 uM for 3 hrs at 37 degC. The format is functional. Put shortly: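 Cells prelabeled with 59Fe-transferrin (0.75 µM) 3 h at 37 °C, washed four times with ice-cold PBS, then given control medium or chelator (25 µM) 3 h at 37 °C; released 59Fe expressed as % of intracellular 59Fe. Mean ± SD, three experiments, triplicate determinations.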

In assay [3] the test system is SK-N-MC. Put plainly: Inhibition of cellular iron uptake in human SK-N-MC cells assessed as iron uptake at 25 uM for 3 hrs at 37 degC relative to control. The format is functional. Set-up: scale not given: the % may be the effect or the level left. In outline: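 59Fe-transferrin (0.75 µM) given to cells 3 h at 37 °C with or without chelator (25 µM); washed four times on ice, internalized 59Fe measured and expressed as % of control. Mean ± SD of three experiments with three determinations each.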

A word on the IC50: it is the concentration needed to halve the response being measured.

Consider `Cc1cccc(/C(=N\NC(=S)Nc2ccccc2)c2ccccc2)n1`, for which the figures for the 50% inhibitory concentration (IC50) in the assay on SK-N-MC [1] and with MRC5 were 2.8 µM and above 6.25 µM, respectively. Further, the Activity came to 9% in the assay with SK-N-MC [2] and 58% with SK-N-MC [3].

Regarding `CNC(=S)N/N=C(/c1ccccc1)c1cccc(C)n1`, the IC50 was 5.32 µM in the assay with SK-N-MC [1] and above 6.25 µM in the assay with MRC5. Besides, the Activity with SK-N-MC [2] was determined as 9%; in the assay with SK-N-MC [3], 14%.

For the compound `COc1ccc(/C(=N/NC(N)=S)c2cccc(C)n2)cc1`, the IC50 with SK-N-MC [1] and in the assay on MRC5 was above 6.25 µM each time. The Activity in the assay with SK-N-MC [2] is 15%; with SK-N-MC [3], 14%.

In the case of `COc1ccc(/C(=N/NC(N)=S)c2cccc(C)n2)cc1OC`, the IC50 in the assay with SK-N-MC [1] and in the assay on MRC5 was above 6.25 µM each time. For the same compound, the Activity is given as 21% in the assay with SK-N-MC [2] and 14% with SK-N-MC [3].

With `CN(C)C(=S)NN=C(c1ccccn1)c1ccccn1`, the Activity with SK-N-MC [3] came to 5%.

In turn, `CC(=O)N(O)CCCCCNC(=O)CCC(=O)N(O)CCCCCNC(=O)CCC(=O)N(O)CCCCCN` [DEFEROXAMINE] had an IC50 in the assay with SK-N-MC [1] of 21.6 µM. In addition, the Activity in the assay on SK-N-MC [3] is reported as 80%.

Regarding `Cc1cccc(/C(=N\NC(N)=S)c2ccccc2)n1`, the IC50 in the assay with SK-N-MC [1] and with MRC5 was above 6.25 µM in each case. Further, the Activity in the assay with SK-N-MC [2] stood at 9%; in the assay with SK-N-MC [3], 14%.

Consider `CCNC(=S)N/N=C(/c1ccccc1)c1cccc(C)n1`, for which the results for the IC50 in the assay with SK-N-MC [1] and with MRC5 were 0.88 µM and above 6.25 µM, respectively. Also, the values for the Activity in the assay with SK-N-MC [2] and in the assay with SK-N-MC [3] were 9% and 14%, respectively.

`C=CCNC(=S)N/N=C(/c1ccc(OC)cc1)c1cccc(C)n1`: the IC50 in the assay with SK-N-MC [1] and with MRC5 was above 6.25 µM each time. Moreover, the figures for the Activity with SK-N-MC [2] and with SK-N-MC [3] were 15% and 14%, respectively.

In the case of `COc1ccc(/C(=N/NC(=S)Nc2ccccc2)c2cccc(C)n2)cc1`, the IC50 with SK-N-MC [1] was found to be 1.75 µM; in the assay with MRC5, 3.81 µM. Besides, the Activity stood at 15% in the assay with SK-N-MC [2] and 58% in the assay on SK-N-MC [3].

Consider `CNC(=S)N/N=C(/c1ccc(OC)cc1)c1cccc(C)n1`, for which the IC50 in the assay on SK-N-MC [1] and in the assay with MRC5 was above 6.25 µM in each case. For the same compound, the Activity turned out to be 42% in the assay on SK-N-MC [2] and 22% in the assay on SK-N-MC [3].

As to `COc1ccc(/C(=N/NC(=S)Nc2ccccc2)c2cccc(C)n2)cc1OC`, the IC50 was 0.62 µM in the assay on SK-N-MC [1] and 2.11 µM in the assay with MRC5. Besides, the results for the Activity with SK-N-MC [2] and with SK-N-MC [3] were 21% and 58%, respectively.

As for `COc1ccc(/C(=N/NC(=S)N(C)C)c2cccc(C)n2)cc1OC`, the IC50 in the assay on SK-N-MC [1] is 2.48 µM; in the assay with MRC5 it was above 6.25 µM. In addition, the results for the Activity with SK-N-MC [2] and with SK-N-MC [3] were 41% and 14%, respectively.

For the compound `C=CCNC(=S)N/N=C(/c1ccc(OC)c(OC)c1)c1cccc(C)n1`, the IC50 in the assay with SK-N-MC [1] and in the assay on MRC5 was above 6.25 µM each time. Besides, the Activity in the assay on SK-N-MC [2] was 21%; with SK-N-MC [3] it was 14%.

Turning to `Cc1cccc(/C(=N\NC(=S)N(C)C)c2ccccc2)n1`, the IC50 with SK-N-MC [1] stood at 0.009 µM; in the assay with MRC5 it was 0.021 µM. For the same compound, the results for the Activity with SK-N-MC [2] and in the assay with SK-N-MC [3] were 9% and 14%, respectively.

For `C=CCNC(=S)N/N=C(/c1ccccc1)c1cccc(C)n1`, the IC50 with SK-N-MC [1] and in the assay on MRC5 was above 6.25 µM in each case. In addition, the Activity in the assay with SK-N-MC [2] turned out to be 9%; in the assay with SK-N-MC [3], 14%.

Take `CNC(=S)N/N=C(/c1ccc(OC)c(OC)c1)c1cccc(C)n1`: the IC50 in the assay on SK-N-MC [1] and with MRC5 was above 6.25 µM each time. Moreover, the Activity with SK-N-MC [2] is given as 21%; in the assay on SK-N-MC [3], 14%.

With `COc1ccc(/C(=N/NC(=S)N(C)C)c2cccc(C)n2)cc1`, the IC50 was 2.2 µM in the assay with SK-N-MC [1] and above 6.25 µM in the assay with MRC5. In addition, the results for the Activity in the assay with SK-N-MC [2] and in the assay on SK-N-MC [3] were 15% and 14%, respectively.

`CCNC(=S)N/N=C(/c1ccc(OC)cc1)c1cccc(C)n1`: the IC50 with SK-N-MC [1] and in the assay with MRC5 was above 6.25 µM throughout. For the same compound, the Activity in the assay with SK-N-MC [2] was 15%; in the assay with SK-N-MC [3] it was 14%.

`CCNC(=S)N/N=C(/c1ccc(OC)c(OC)c1)c1cccc(C)n1`: the 50% inhibitory concentration (IC50) with SK-N-MC [1] and in the assay with MRC5 was above 6.25 µM in each case. Moreover, the Activity was 21% in the assay on SK-N-MC [2] and 14% in the assay on SK-N-MC [3].
